Test results from ChEMBL document CHEMBL1144181, “Achiral oligoamines as versatile tool for the development of aspartic protease inhibitors” (Bioorg Med Chem, 2008).

Assays:
Protease = Protease (Human immunodeficiency virus 1, UniProt Q9YQ12); assay: Inhibition of recombinant HIV1 protease expressed in Escherichia coli by fluorescence technique
[1] = Inhibition of Plasmodium recombinant plasmepsin-2 expressed in Escherichia coli by fluorescence technique
In short: (§1)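 The recombinant enzyme was expressed in E. coli and purified. It was assayed at room temperature in 100 mM NaAc, pH 4.5, with 1 mg/mL BSA and 4% final DMSO. The substrate was Abz-Thr-Ile-Nle-(p-NO2-Phe)-Gln-Arg-NH2, read by fluorescence increase (ex 337, em 410 nm). IC50 came from nonlinear regression of vi/v0 versus inhibitor concentration, and Ki = IC50/[1+(S/Km)].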

Beta-secretase 1 = Beta-secretase 1 (Homo sapiens, UniProt P56817); assay: Inhibition of recombinant beta secretase 1 by fluorescence technique
Beta-secretase 1, sequence (P56817 whole entry): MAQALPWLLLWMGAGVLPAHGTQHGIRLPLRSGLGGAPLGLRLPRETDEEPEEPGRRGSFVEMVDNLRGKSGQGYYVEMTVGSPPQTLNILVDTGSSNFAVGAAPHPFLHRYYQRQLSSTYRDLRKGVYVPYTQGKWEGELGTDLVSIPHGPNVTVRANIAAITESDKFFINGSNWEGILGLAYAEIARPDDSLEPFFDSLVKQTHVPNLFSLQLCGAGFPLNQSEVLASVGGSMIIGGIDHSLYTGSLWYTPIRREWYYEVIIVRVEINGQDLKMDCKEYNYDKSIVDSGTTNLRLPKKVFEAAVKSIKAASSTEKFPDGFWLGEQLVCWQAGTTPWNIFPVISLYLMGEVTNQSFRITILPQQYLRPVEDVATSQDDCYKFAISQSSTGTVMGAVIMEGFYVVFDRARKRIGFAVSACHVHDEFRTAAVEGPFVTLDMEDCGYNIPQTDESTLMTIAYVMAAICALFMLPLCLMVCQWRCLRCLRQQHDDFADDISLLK

[2] = Inhibition of Plasmodium recombinant plasmepsin-4 expressed in Escherichia coli by fluorescence technique; in short: as §1
[3] = Inhibition of pig pepsin by fluorescence technique; set-up: species or system Sus scrofa
Renin = biological target: T1, Renin (Homo sapiens, UniProt P00797); assay: Inhibition of recombinant renin by fluorescence technique
T1 sequence (P00797 whole entry): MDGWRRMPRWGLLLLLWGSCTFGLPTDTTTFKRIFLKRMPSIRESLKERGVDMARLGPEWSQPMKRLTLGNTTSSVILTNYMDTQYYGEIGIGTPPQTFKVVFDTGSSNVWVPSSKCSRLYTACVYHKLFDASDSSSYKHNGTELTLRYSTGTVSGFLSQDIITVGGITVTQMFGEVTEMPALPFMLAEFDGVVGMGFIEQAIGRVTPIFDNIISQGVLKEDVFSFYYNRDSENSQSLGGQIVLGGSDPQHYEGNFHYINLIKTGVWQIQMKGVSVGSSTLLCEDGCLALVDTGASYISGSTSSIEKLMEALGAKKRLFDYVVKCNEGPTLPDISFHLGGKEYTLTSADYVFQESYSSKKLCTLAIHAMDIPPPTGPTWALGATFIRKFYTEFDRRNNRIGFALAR

Protease, sequence (Q9YQ12 whole entry): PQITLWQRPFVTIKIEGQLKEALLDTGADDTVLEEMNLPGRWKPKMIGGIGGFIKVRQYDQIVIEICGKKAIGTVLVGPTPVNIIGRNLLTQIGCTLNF

Work on `CC(C)CN(C[C@@H](O)[C@H](Cc1ccccc1)NC(=O)O[C@H]1CCOC1)S(=O)(=O)c1ccc(N)cc1` yielded a Ki (Protease) of 0.9 µM.

Compound `O=S(=O)(c1ccccc1)N(CCNCCN(Cc1ccccc1)S(=O)(=O)c1ccccc1)Cc1ccccc1` has a Ki [1] of 7 µM, an IC50 (Beta-secretase 1) of over 250 µM and a Ki [2] of 36 µM. For the same compound, the Ki [3] was 5.7 µM, the Ki (Protease) was 3.8 µM and the IC50 (Renin) was over 250 µM.

`O=C(Cc1ccccc1)N(CCCNCCCN(Cc1ccccc1)C(=O)Cc1ccccc1)Cc1ccccc1` showed a Ki [1] of 120 µM, an IC50 (Beta-secretase 1) of over 250 µM and a Ki [2] of 170 µM. For the same compound, the IC50 [3] was over 250 µM, the IC50 (Protease) was over 250 µM and the Ki (Renin) was 16 µM.

In the case of `O=S(=O)(c1ccccc1)N(CCCNCCCN(Cc1ccccc1)S(=O)(=O)c1ccccc1)Cc1ccccc1`, the Ki [1] is reported as 21 µM, the Ki (Beta-secretase 1) is reported as 150 µM and the Ki [2] is reported as 42 µM. It also gave an IC50 [3] of over 250 µM, an IC50 (Protease) of over 250 µM and an IC50 (Renin) of over 250 µM.

For `O=C(Cc1ccccc1)N(CCCNCCN(Cc1ccccc1)C(=O)Cc1ccccc1)Cc1ccccc1`, the Ki [1] was 63 µM, the IC50 (Beta-secretase 1) was over 250 µM and the Ki [2] was 56 µM. It also gave an IC50 [3] of over 250 µM, an IC50 (Protease) of over 250 µM and an IC50 (Renin) of over 250 µM.

Work on `O=C(Cc1ccccc1)N(CCNCCN(Cc1ccccc1)C(=O)Cc1ccccc1)Cc1ccccc1` yielded a Ki [1] of 91 µM, an IC50 (Beta-secretase 1) of over 250 µM and a Ki [2] of 98 µM. The IC50 [3] was over 250 µM, the IC50 (Protease) was over 250 µM and the Ki (Renin) was 5.7 µM.

In the case of `CC(C)CN(CCNCCN(CC(C)C)S(=O)(=O)c1ccc(N)cc1)S(=O)(=O)c1ccc(N)cc1`, the Ki [1] is reported as 6.8 µM, the IC50 (Beta-secretase 1) is reported as over 250 µM and the Ki [2] is reported as 56 µM. It also gave a Ki [3] of 4.8 µM and an IC50 (Renin) of over 250 µM.

In the case of `Nc1ccc(S(=O)(=O)N(CCCNCCN(Cc2ccccc2)S(=O)(=O)c2ccc(N)cc2)Cc2ccccc2)cc1`, the Ki [1] is reported as 22 µM, the IC50 (Beta-secretase 1) is reported as over 250 µM and the Ki [2] is reported as 7.5 µM. The IC50 [3] was over 250 µM, the IC50 (Protease) was over 250 µM and the IC50 (Renin) was over 250 µM.

`Nc1ccc(S(=O)(=O)N(CCCNCCCN(Cc2ccccc2)S(=O)(=O)c2ccc(N)cc2)Cc2ccccc2)cc1` showed a Ki [1] of 2.8 µM, a Ki (Beta-secretase 1) of 64 µM and a Ki [2] of 20 µM. The Ki [3] was 4 µM, the IC50 (Protease) was over 250 µM and the IC50 (Renin) was over 250 µM.

Compound `Nc1ccc(S(=O)(=O)N(CCNCCN(Cc2ccccc2)S(=O)(=O)c2ccc(N)cc2)Cc2ccccc2)cc1` has a Ki [1] of 4.2 µM, an IC50 (Beta-secretase 1) of over 250 µM and a Ki [2] of 7.5 µM. For the same compound, the Ki [3] was 3.9 µM and the IC50 (Renin) was over 250 µM.

`O=S(=O)(c1ccccc1)N(CCCNCCN(Cc1ccccc1)S(=O)(=O)c1ccccc1)Cc1ccccc1` gave a Ki [1] of 18 µM, an IC50 (Beta-secretase 1) of over 250 µM and a Ki [2] of 17 µM. For the same compound, the Ki [3] was 15 µM, the Ki (Protease) was 14 µM and the IC50 (Renin) was over 250 µM.

With `CC(C)CN(CCNCCN(CC(C)C)S(=O)(=O)c1ccccc1)S(=O)(=O)c1ccccc1` the Ki [1] was 23 µM, the IC50 (Beta-secretase 1) was over 250 µM and the Ki [2] was 87 µM. For the same compound, the Ki [3] was 4.5 µM, the Ki (Protease) was 10 µM and the IC50 (Renin) was over 250 µM.
